Common to all, as to format: functional
Assay [1] deals with Mycobacterium tuberculosis. As to the kind of experiment: Antitubercular activity against PAS/INH/EMB/RMP-resistant Mycobacterium tuberculosis Spec.210 assessed as isoniazid MIC incubated for 14 days in presence of isoniazid by MABA method. As to conditions: Mycobacterium tuberculosis, 210, 336 h; time 14 day. The procedure, abridged:
(§1)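 In Middlebrook 7H9 with 10% OADC, the reference drug (INH, RMP, SM or EMB) at 1 to 1/32 of its MIC alone was mixed with the test derivative fixed at 1/2 its MIC. 4 ml samples were inoculated with McFarland 1 suspension and incubated 14 days at 37 °C. MIC is the lowest drug concentration in combination that inhibited growth.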
On the technique in general: Alamar Blue is a resazurin reagent that responds to reducing activity.

The subject of assay [2] is Mycobacterium tuberculosis. Description: Antitubercular activity against INH-resistant Mycobacterium tuberculosis Spec.800 assessed as streptomycin MIC incubated for 14 days in presence of streptomycin by MABA method. The following applies: Mycobacterium tuberculosis, 800, 336 h; time 14 day. The procedure, abridged: as §1
In assay [3] the test system is Mycobacterium tuberculosis. Description: Potency index, Ratio of ethambutol MIC to test compound MIC for antitubercular activity against PAS/INH/EMB/RMP-resistant Mycobacterium tuberculosis Spec.210 assessed as inhibition of microbial growth incubated for 1 week by MABA method. As to conditions: time 1 weeks.
The test system of assay [4] is Mycobacterium tuberculosis. Description: Antitubercular activity against PAS/INH/EMB/RMP-resistant Mycobacterium tuberculosis Spec.210 assessed as inhibition of microbial growth incubated for 1 week by MABA method. The following applies: Mycobacterium tuberculosis, 210, 168 h; time 1 weeks. The essentials:
(§2)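 Microplate Alamar Blue assay in Middlebrook 7H9 broth with 10% OADC. Inoculum from fresh LJ culture was adjusted to McFarland 1 and diluted 1:20. DMSO stocks were two-fold serially diluted to final 0.125–512 µg/ml, with growth and sterile controls. Plates ran 1 week at 37 °C, then Alamar blue was added for 24 h. MIC is the lowest concentration preventing the blue-to-pink change.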

For assay [5], the system named is Mycobacterium tuberculosis. Description: Potency index, Ratio of isoniazid MIC to test compound MIC for antitubercular activity against PAS/INH/EMB/RMP-resistant Mycobacterium tuberculosis Spec.210 assessed as inhibition of microbial growth incubated for 1 week by MABA method. The following applies: time 1 weeks.
In assay [6] the test system is Mycobacterium tuberculosis. As to the kind of experiment: Antitubercular activity against PAS/INH/EMB/RMP-resistant Mycobacterium tuberculosis Spec.210 assessed as streptomycin MIC incubated for 14 days in presence of streptomycin by MABA method. As to conditions: Mycobacterium tuberculosis, 210, 336 h; time 14 day. The essentials:
(§3)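 Combination assay in Middlebrook 7H9 broth with 10% OADC. The reference drug (INH, RMP, SM or EMB) was varied from 1 to 1/32 of its MIC, and the test derivative was fixed at 1/2 its own MIC. Single-agent MICs were determined first by MABA. Inoculum was 1 McFarland, with 14 days of incubation at 37 °C. The endpoint was the lowest reference-drug concentration that inhibited growth.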

The test system of assay [7] is Mycobacterium tuberculosis. Description: Potency index, Ratio of streptomycin MIC to test compound MIC for antitubercular activity against PAS/INH/EMB/RMP-resistant Mycobacterium tuberculosis Spec.210 assessed as inhibition of microbial growth incubated for 1 week by MABA method. As to conditions: time 1 weeks.
Assay [8] concerns Mycobacterium tuberculosis. As to the kind of experiment: Antitubercular activity against PAS/INH/EMB/RMP-resistant Mycobacterium tuberculosis Spec.210 assessed as rifampicin MIC incubated for 14 days in presence of rifampicin by MABA method. As to conditions: Mycobacterium tuberculosis, 210, 336 h; time 14 day. The procedure, abridged:
as §3

For assay [9], the system named is Mycobacterium tuberculosis. Description: Antitubercular activity against PAS/INH/EMB/RMP-resistant Mycobacterium tuberculosis Spec.210 assessed as fractional inhibitory concentration index in presence of 1/2 x MIC streptomycin incubated for 14 days by MABA method. As to conditions: time 14 day. The essentials: (§4)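 Interaction analysis in Middlebrook 7H9 with 10% OADC. Combination MICs came from mixing the derivative (1 to 1/32 MIC) with the reference drug at 1/2 MIC, and the reverse, after 14 days at 37 °C with McFarland 1 inoculum. FICI was calculated from the combination MIC values and the MICs alone.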

For assay [10], the system named is Mycobacterium tuberculosis. As to the kind of experiment: Antitubercular activity against PAS/INH/EMB/RMP-resistant Mycobacterium tuberculosis Spec.210 assessed as fractional inhibitory concentration index in presence of 1/2 x MIC isoniazid incubated for 14 days by MABA method. The following applies: time 14 day. The essentials: as §4
Assay [11] concerns Mycobacterium tuberculosis. As to the kind of experiment: Antitubercular activity against INH-resistant Mycobacterium tuberculosis Spec.800 harboring InhA promoter mutation assessed as inhibition of microbial growth incubated for 1 week by MABA method. As to conditions: time 1 weeks. The essentials:
as §2

Assay [12] has as its system Mycobacterium tuberculosis. As to the kind of experiment: Antitubercular activity against PAS/INH/EMB/RMP-resistant Mycobacterium tuberculosis Spec.210 assessed as fractional inhibitory concentration index in presence of 1/2 x MIC ethambutol incubated for 14 days by MABA method. As to conditions: time 14 day. The essentials:
as §4

The test system of assay [13] is Mycobacterium tuberculosis. Description: Antitubercular activity against INH-resistant Mycobacterium tuberculosis Spec.800 assessed as isoniazid MIC incubated for 14 days in presence of isoniazid by MABA method. As to conditions: Mycobacterium tuberculosis, 800, 336 h; time 14 day. The procedure, abridged:
as §1

Assay [14] deals with Mycobacterium tuberculosis. As to the kind of experiment: Antitubercular activity against INH-resistant Mycobacterium tuberculosis Spec.800 assessed as reduction in bacterial growth incubated for 14 days in presence of 1/2 x MIC rifampicin by MABA method. The following applies: Mycobacterium tuberculosis, 800, 336 h; time 14 day. The procedure, abridged: (§5)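 Checkerboard-type combination in Middlebrook 7H9 with 10% OADC. The test derivative at 1 to 1/32 of its MIC alone was mixed with the reference drug fixed at 1/2 its MIC. 4 ml samples were inoculated with McFarland 1 suspension and incubated 14 days at 37 °C. MIC is the lowest derivative concentration in combination that inhibited growth in liquid medium.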

Assay [15] deals with Mycobacterium tuberculosis. Description: Antitubercular activity against PAS/INH/EMB/RMP-resistant Mycobacterium tuberculosis Spec.210 assessed as ethambutol MIC incubated for 14 days in presence of ethambutol by MABA method. The following applies: Mycobacterium tuberculosis, 210, 336 h; time 14 day. The procedure, abridged:
as §1

For assay [16], the system named is Mycobacterium tuberculosis. Description: Antitubercular activity against PAS/INH/EMB/RMP-resistant Mycobacterium tuberculosis Spec.210 assessed as reduction in bacterial growth incubated for 14 days in presence of 1/2 x MIC streptomycin by MABA method. The following applies: Mycobacterium tuberculosis, 210, 336 h; time 14 day. The procedure, abridged:
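Checkerboard-style combination in Middlebrook 7H9 broth with 10% OADC. The test derivative was varied from 1 to 1/32 of its MIC, and the reference drug was fixed at 1/2 its own MIC. Single-agent MICs were determined first by MABA. Samples of 4 ml received inoculum at 1 McFarland and were incubated 14 days at 37 °C. The endpoint was the lowest derivative concentration that inhibited growth.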

Assay [17] relates to Mycobacterium tuberculosis. As to the kind of experiment: Antitubercular activity against INH-resistant Mycobacterium tuberculosis Spec.800 assessed as reduction in bacterial growth incubated for 14 days in presence of 1/2 x MIC streptomycin by MABA method. As to conditions: Mycobacterium tuberculosis, 800, 336 h; time 14 day. The essentials:
as §5

The subject of assay [18] is Mycobacterium tuberculosis. As to the kind of experiment: Antitubercular activity against INH-resistant Mycobacterium tuberculosis Spec.800 assessed as reduction in bacterial growth incubated for 14 days in presence of 1/2 x MIC ethambutol by MABA method. As to conditions: Mycobacterium tuberculosis, 800, 336 h; time 14 day. The essentials:
as §5

The subject of assay [19] is Mycobacterium tuberculosis. Description: Antitubercular activity against INH-resistant Mycobacterium tuberculosis Spec.800 assessed as rifampicin MIC incubated for 14 days in presence of rifampicin by MABA method. The following applies: Mycobacterium tuberculosis, 800, 336 h; time 14 day. The procedure, abridged:
as §1

In assay [20] the test system is Mycobacterium tuberculosis. Description: Antitubercular activity against PAS/INH/EMB/RMP-resistant Mycobacterium tuberculosis Spec.210 assessed as fractional inhibitory concentration index in presence of 1/2 x MIC rifampicin incubated for 14 days by MABA method. As to conditions: time 14 day. The procedure, abridged: as §4
Assay [21] concerns Mycobacterium tuberculosis. Description: Antitubercular activity against INH-resistant Mycobacterium tuberculosis Spec.800 assessed as reduction in bacterial growth incubated for 14 days in presence of 1/2 x MIC isoniazid by MABA method. As to conditions: Mycobacterium tuberculosis, 800, 336 h; time 14 day. The procedure, abridged: as §5
Assay [22] concerns Mycobacterium tuberculosis. Description: Potentiation of streptomycin-induced antimycobacterial activity against INH-resistant Mycobacterium tuberculosis Spec.800 harboring InhA promoter mutation assessed as fold decrease in streptomycin MIC at 1/2X MIC incubated for 14 days in presence of streptomycin by MABA method. As to conditions: time 14 day. The procedure, abridged: as §3

As usually defined, the MIC is the least concentration at which growth counts as inhibited.

Turning to `COc1ccc(-n2nnnc2Nc2cccc(Br)c2)cc1`, the MIC in assay [1] came out at 16 µg/mL; in assay [2], 0.5 µg/mL; in [4], 2 µg/mL; in [6] it was 16 µg/mL; in assay [8] it was 8 µg/mL; in assay [11], 128 µg/mL. Moreover, the MIC worked out at 1 µg/mL in [13]; 64 µg/mL in [14]; 16 µg/mL in assay [15]; 0.5 µg/mL in [16]; 8 µg/mL in [17]; 32 µg/mL in assay [18]. Besides, the MIC in assay [19] was 0.25 µg/mL; in assay [21], 16 µg/mL. The Ratio is 16 in [3], 8 in assay [5] and 8 in assay [7]. For the same compound, the “fractional inhibitory concentration index (FICI)” value came to 1.25 in assay [9], 1.125 in assay [10], 1.5 in assay [12] and 0.5 in assay [20]. In addition, the “fold change (FC)” value in assay [22] is “<=4”.
Regarding `COc1ccc(-n2nnnc2Nc2ccc(Br)cc2)cc1`, the MIC in [1] was determined as 8 µg/mL; in assay [2], 0.25 µg/mL; in [4], 2 µg/mL; in assay [6], 8 µg/mL; in assay [8] it was 8 µg/mL; in assay [11], 128 µg/mL. Further, the MIC in assay [13] is 0.5 µg/mL; in [14], 128 µg/mL; in assay [15] it was 16 µg/mL; in assay [16] it was 1 µg/mL; in assay [17], 16 µg/mL; in [18], 32 µg/mL. The MIC worked out at 0.125 µg/mL in assay [19] and 32 µg/mL in assay [21]. The figures for the Ratio in [3], in assay [5] and in assay [7] were 16, 8 and 8, respectively. Moreover, the “fractional inhibitory concentration index (FICI)” value in assay [9] worked out at 1; in assay [10], 0.625; in [12], 1.5; in [20], 0.75. In addition, the “fold change (FC)” value in assay [22] is reported as 4.
